Source: ChEMBL document CHEMBL1795313, “Synthesis and antimicrobial activities of hexahydroimidazo[1,5-a]pyridinium bromides with varying benzyl substituents” (Eur J Med Chem, 2011)

Assays:
Escherichia coli = test: Antimicrobial activity against Escherichia coli ATCC 8739 after 18 hrs by microdilution method; type: functional
Outline: (§1)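 Broth microdilution per NCCLS M7-A4. Stocks kept on nutrient agar at 4 °C. Overnight cultures in double-strength Mueller-Hinton broth, adjusted to 10⁸ cfu/mL against McFarland 0.5. Compounds serially diluted in sterile distilled water (400 down to 0.78). Incubated at 37 °C for 18 h. MIC taken as the first well without turbidity. Wells without organism and water/medium growth controls included.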

Candida albicans = test: Antifungal activity against Candida albicans ATCC 10231 after 18 hrs by microdilution method; type: functional
Outline: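 Yeast broth microdilution per NCCLS M27-A. Stock kept on potato dextrose agar at 4 °C. Suspension in double-strength yeast glucose broth, adjusted to 10⁸ cfu/mL by McFarland 0.5. Water-based twofold series (400 down to 0.78) used. Incubated at 37 °C for 18 h. MIC is the lowest concentration with no visible turbidity.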

Staphylococcus aureus = test: Antimicrobial activity against Staphylococcus aureus 6538/P after 18 hrs by microdilution method; type: functional; outline: as §1
[1] = test system: Staphylococcus epidermidis; test: Antimicrobial activity against Staphylococcus epidermidis ATCC 12228 after 18 hrs by microdilution method; type: functional; outline: as §1
Pichia kudriavzevii = test: Antifungal activity against Candida krusei ATCC 6258 after 18 hrs by microdilution method; type: functional
Outline: (§2)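 NCCLS M27-A broth microdilution for yeast. Two-fold series from 400 to 0.78 made in sterile distilled water. Inoculum in double-strength yeast glucose broth, adjusted to 10⁸ cfu/mL (McFarland 0.5). Incubated 37 °C, 18 h. MIC taken as the first well without turbidity. Medium-only and water-plus-medium controls.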

Micrococcus luteus = test: Antimicrobial activity against Micrococcus luteus ATCC 9341 after 18 hrs by microdilution method; type: functional
Outline: as §2, with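 “M7-A4” for “M27-A”, “microdilution.” for “microdilution for yeast.”, “Overnight bacteria” for “Inoculum”, “Mueller-Hinton” for “yeast glucose”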

[2] = Acute toxicity in po dosed Swiss albino mouse after 24 hrs; type: organism-based; settings: in vivo
Outline: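 Mice dosed orally, 5 male and 5 female per group; limit test at 2000 mg/kg, plus classical LD50 test; toxic responses and deaths recorded over 24 h; LD50 derived from lethality.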

Proteus vulgaris = test: Antimicrobial activity against Proteus vulgaris ATCC 6897 after 18 hrs by microdilution method; type: functional
Outline: as §2, with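 “M7-A4” for “M27-A”, “microdilution.” for “microdilution for yeast.”, “Overnight bacteria” for “Inoculum”, “Mueller-Hinton” for “yeast glucose”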

Klebsiella pneumoniae = test: Antimicrobial activity against Klebsiella pneumoniae CCM 2318 after 18 hrs by microdilution method; type: functional
Outline: as §2, with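 “M7-A4” for “M27-A”, “microdilution.” for “microdilution for yeast.”, “Overnight bacteria” for “Inoculum”, “Mueller-Hinton” for “yeast glucose”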

Salmonella typhimurium = test: Antimicrobial activity against Salmonella Typhimurium CCM 5445 after 18 hrs by microdilution method; type: functional, Salmonella enterica subsp. enterica serovar Typhimurium
Outline: as §2, with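 “M7-A4” for “M27-A”, “microdilution.” for “microdilution for yeast.”, “Overnight bacteria” for “Inoculum”, “Mueller-Hinton” for “yeast glucose”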

Bacillus cereus = test: Antimicrobial activity against Bacillus cereus CCM 99 after 18 hrs by microdilution method; type: functional
Outline: as §2, with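 “M7-A4” for “M27-A”, “microdilution.” for “microdilution for yeast.”, “Overnight bacteria” for “Inoculum”, “Mueller-Hinton” for “yeast glucose”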

[3] = Salmonella enterica, CCM 5445, 18 h

Compound	MIC (Escherichia coli; ATCC 8739, 18 h)	MIC (Candida albicans; ATCC 10231, 18 h)	MIC (Staphylococcus aureus)	MIC ([1]; ATCC 12228, 18 h)	MIC (Pichia kudriavzevii; ATCC 6258, 18 h)	MIC (Micrococcus luteus; ATCC 9341, 18 h)	LD50 at 24 h [2]	MIC (Proteus vulgaris; ATCC 6897, 18 h)	MIC (Klebsiella pneumoniae; CCM 2318, 18 h)	MIC (Salmonella typhimurium; [3])	MIC (Bacillus cereus; CCM 99, 18 h)	MIC (Pichia kudriavzevii)	MIC (Candida albicans)	MIC (Micrococcus luteus)	MIC (Escherichia coli)	MIC (Proteus vulgaris)	MIC (Klebsiella pneumoniae)	MIC (Salmonella typhimurium; Salmonella enterica subsp. enterica serovar Typhimurium)	MIC [1]	MIC (Bacillus cereus)
Cc1cc(C)c(C[n+]2cn(C)c3ccccc32)c(C)c1.[Cl-]	1600 µg/mL	1600 µg/mL	1600 µg/mL	1600 µg/mL	–	–	–	–	–	–	–	–	–	–	–	–	–	–	–	–
C1=[N+](Cc2ccccc2)CC2CCCCN12.[Br-] (centres undefined)	> 400 µg/mL	> 400 µg/mL	100 µg/mL	50 µg/mL	> 400 µg/mL	3.12 µg/mL	907 mg/kg	> 400 µg/mL	> 400 µg/mL	> 400 µg/mL	> 400 µg/mL	–	–	–	–	–	–	–	–	–
Clc1ccc(C[N+]2=CN3CCCCC3C2)c(Cl)c1.[Br-] (centres undefined)	3.12 µg/mL	0.78 µg/mL	0.78 µg/mL	0.78 µg/mL	0.78 µg/mL	0.78 µg/mL	1890 mg/kg	1.56 µg/mL	12.5 µg/mL	0.78 µg/mL	3.12 µg/mL	–	–	–	–	–	–	–	–	–
Cc1c(C)c(C)c(C[N+]2=CN3CCCCC3C2)c(C)c1C.[Br-] (centres undefined)	12.5 µg/mL	50 µg/mL	25 µg/mL	3.12 µg/mL	3.12 µg/mL	12.5 µg/mL	1110 mg/kg	6.25 µg/mL	50 µg/mL	12.5 µg/mL	12.5 µg/mL	–	–	–	–	–	–	–	–	–
Fc1c(F)c(F)c(C[N+]2=CN3CCCCC3C2)c(F)c1F.[Br-] (centres undefined)	25 µg/mL	12.5 µg/mL	3.12 µg/mL	0.78 µg/mL	3.12 µg/mL	0.78 µg/mL	978 mg/kg	12.5 µg/mL	12.5 µg/mL	25 µg/mL	6.25 µg/mL	–	–	–	–	–	–	–	–	–
Cc1cc(C)c(C[N+]2=CN3CCCCC3C2)c(C)c1.[Br-] (centres undefined)	200 µg/mL	50 µg/mL	50 µg/mL	25 µg/mL	12.5 µg/mL	6.25 µg/mL	758 mg/kg	50 µg/mL	200 µg/mL	100 µg/mL	200 µg/mL	–	–	–	–	–	–	–	–	–
CC(C)(C)c1ccc(C[N+]2=CN3CCCCC3C2)cc1.[Br-] (centres undefined)	200 µg/mL	25 µg/mL	100 µg/mL	100 µg/mL	50 µg/mL	12.5 µg/mL	838 mg/kg	50 µg/mL	200 µg/mL	100 µg/mL	200 µg/mL	–	–	–	–	–	–	–	–	–
Cc1ccc(C[N+]2=CN3CCCCC3C2)cc1.[Br-] (centres undefined)	0.78 µg/mL	3.12 µg/mL	3.12 µg/mL	1.56 µg/mL	0.78 µg/mL	6.25 µg/mL	> 2000 mg/kg	6.25 µg/mL	0.78 µg/mL	50 µg/mL	< 0.78 µg/mL	–	–	–	–	–	–	–	–	–
FC(F)(F)c1ccc(C[N+]2=CN3CCCCC3C2)cc1.[Br-] (centres undefined)	0.78 µg/mL	0.78 µg/mL	1.56 µg/mL	0.78 µg/mL	0.78 µg/mL	0.78 µg/mL	824 mg/kg	6.25 µg/mL	12.5 µg/mL	0.78 µg/mL	3.12 µg/mL	–	–	–	–	–	–	–	–	–
Cc1cc(C)c(CN2C=[N+](Cc3c(C)cc(C)cc3C)C3CCCCC32)c(C)c1.[Cl-] (centres undefined)	1600 µg/mL	1600 µg/mL	100 µg/mL	1600 µg/mL	–	–	–	–	–	–	–	–	–	–	–	–	–	–	–	–
N#Cc1ccc(C[N+]2=CN3CCCCC3C2)cc1.[Br-] (centres undefined)	0.78 µg/mL	0.78 µg/mL	1.56 µg/mL	1.56 µg/mL	0.78 µg/mL	0.78 µg/mL	> 2000 mg/kg	6.25 µg/mL	12.5 µg/mL	0.78 µg/mL	3.12 µg/mL	–	–	–	–	–	–	–	–	–
Clc1ccc(C[N+]2=CN3CCCCC3C2)cc1.[Br-] (centres undefined)	3.12 µg/mL	0.78 µg/mL	1.56 µg/mL	0.78 µg/mL	0.78 µg/mL	0.78 µg/mL	> 2000 mg/kg	6.25 µg/mL	12.5 µg/mL	0.78 µg/mL	3.12 µg/mL	–	–	–	–	–	–	–	–	–
Cc1cc(C)c(C)c(C[N+]2=CN3CCCCC3C2)c1C.[Br-] (centres undefined)	50 µg/mL	50 µg/mL	50 µg/mL	6.25 µg/mL	6.25 µg/mL	12.5 µg/mL	1950 mg/kg	6.25 µg/mL	200 µg/mL	50 µg/mL	100 µg/mL	–	–	–	–	–	–	–	–	–
NYSTATIN	–	–	–	–	–	–	–	–	–	–	–	3.12 µg/mL	6.25 µg/mL	–	–	–	–	–	–	–
GENTAMICIN	–	–	3.12 µg/mL	–	–	–	–	–	–	–	–	–	–	1.56 µg/mL	3.12 µg/mL	0.78 µg/mL	25 µg/mL	6.25 µg/mL	1.56 µg/mL	6.25 µg/mL
